Published values gathered from unrelated publications.
Compare with care: the assays were run in different laboratories.
Cell line: HEK293
Read-out: cell growth or viability

The IC50 of `CC(=O)SCc1cc(=O)oc2ccc(O)cc12` is reported as greater than 20 µM (MTT; 36 h).
`CC(=O)O[C@H](C)C(=O)CCCCC[C@@H]1NC(=O)[C@H]2CCCN2C(=O)[C@H](Cc2ccccc2)NC(=O)C(C)(C)NC1=O` gave an IC50 of 0.006 µM (XTT).
`c1ccc2c(OCCCCCCN3CCCCCC3)cccc2c1` gave an IC50 of 11.8 µM (48 h).
`Cc1[nH]c(C)c(-c2ccc(C(=O)c3ccc(Cl)cc3)cc2)c(=O)c1Br` gave an IC50 of greater than 10 µM.
`O=c1cc(CCl)c2cc(O)ccc2o1` gave an IC50 of greater than 20 µM (MTT; 36 h).
With `O=C(c1cc(-c2cccs2)[nH]n1)N1CCN(S(=O)(=O)c2ccc(Cl)s2)CC1` the IC50 was greater than 10 µM.
`CC(=O)Oc1ccc2oc(=O)cc(CSC(C)=O)c2c1` has an IC50 of greater than 20 µM (MTT; 36 h).
With `CCCc1ccc(OCCCCCN2CCCCCC2)cc1` the IC50 was 33.3 µM (48 h).
`C[C@@H](O)C(=O)CCCCCCC(=O)Nc1ccccc1` gave an IC50 of 35.6 µM (XTT).
`COc1cccc2c1C(=O)c1c(O)c3c(c(O)c1C2=O)C[C@@](O)(C(=O)CO)C[C@@H]3O[C@H]1C[C@H](N)[C@H](O)[C@H](C)O1` gave an IC50 of greater than 40 µM (MTT; 24 h).
With `Cc1nc2ccccc2c(O)c1-c1ccc(Cl)cc1` the IC50 was greater than 10 µM.
The IC50 of `Cc1c(C)c2c(O)cc(O)cc2oc1=O` is reported as greater than 20 µM (MTT; 36 h).
`C[C@@H](O)C(=O)CCCCC[C@@H]1NC(=O)[C@H]2CCCN2C(=O)[C@H](Cc2ccccc2)NC(=O)C(C)(C)NC1=O` has an IC50 of 0.04 µM (XTT).
`CCCCCCCCc1c(C)[nH]c(C)c(C#N)c1=O` has an IC50 of greater than 10 µM.
